What was measured:
[1] = Cmax in CAnN.Cg-Foxnlnu/CrlCrlj mouse plasma at 25 mg/kg, po single dose measured up to 24 hrs by liquid chromatography tandem mass spectrometry; type: ADME, organism-based; set-up: route oral, dose 25 mg/kg, time <=24
[2] = Permeability of compound by PAMPA assay; type: ADME; settings: read-out: permeability
CYP2C19 = CYP2C19 (Homo sapiens, UniProt P33261); experiment: Time dependent inhibition of CYP2C19 in human liver microsomes assessed as enzyme remaining activity using cocktail of probe CYP as substrate at 50 uM; type: ADME; settings: probe cocktail of CYP probe substrates, read-out: Activity
Sequence of CYP2C19 (P33261 whole entry): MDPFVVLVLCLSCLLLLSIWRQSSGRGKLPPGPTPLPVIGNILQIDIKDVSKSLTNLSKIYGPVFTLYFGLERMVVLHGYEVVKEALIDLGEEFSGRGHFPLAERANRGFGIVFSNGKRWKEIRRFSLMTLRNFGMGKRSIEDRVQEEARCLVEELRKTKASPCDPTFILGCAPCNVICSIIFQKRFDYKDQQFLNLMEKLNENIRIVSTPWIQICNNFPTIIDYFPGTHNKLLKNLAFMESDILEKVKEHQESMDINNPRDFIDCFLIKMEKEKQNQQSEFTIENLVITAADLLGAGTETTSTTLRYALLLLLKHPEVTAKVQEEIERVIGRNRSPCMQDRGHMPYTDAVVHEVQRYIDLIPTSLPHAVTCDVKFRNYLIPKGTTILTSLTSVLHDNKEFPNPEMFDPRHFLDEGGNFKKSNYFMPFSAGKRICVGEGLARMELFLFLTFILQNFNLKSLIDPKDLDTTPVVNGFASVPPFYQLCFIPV
Method in brief: (§1)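 Time-dependent CYP inhibition in human liver microsomes, with test compound at 50 µM and a cocktail of probe CYP substrates.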

CYP1A2 = target: T1, CYP1A2 (Homo sapiens, UniProt P05177); experiment: Time dependent inhibition of CYP1A2 in human liver microsomes assessed as enzyme remaining activity using cocktail of probe CYP as substrate at 50 uM; type: ADME; settings: probe cocktail of CYP probe substrates, read-out: Activity; method in brief: as §1
T1 sequence (P05177 whole entry): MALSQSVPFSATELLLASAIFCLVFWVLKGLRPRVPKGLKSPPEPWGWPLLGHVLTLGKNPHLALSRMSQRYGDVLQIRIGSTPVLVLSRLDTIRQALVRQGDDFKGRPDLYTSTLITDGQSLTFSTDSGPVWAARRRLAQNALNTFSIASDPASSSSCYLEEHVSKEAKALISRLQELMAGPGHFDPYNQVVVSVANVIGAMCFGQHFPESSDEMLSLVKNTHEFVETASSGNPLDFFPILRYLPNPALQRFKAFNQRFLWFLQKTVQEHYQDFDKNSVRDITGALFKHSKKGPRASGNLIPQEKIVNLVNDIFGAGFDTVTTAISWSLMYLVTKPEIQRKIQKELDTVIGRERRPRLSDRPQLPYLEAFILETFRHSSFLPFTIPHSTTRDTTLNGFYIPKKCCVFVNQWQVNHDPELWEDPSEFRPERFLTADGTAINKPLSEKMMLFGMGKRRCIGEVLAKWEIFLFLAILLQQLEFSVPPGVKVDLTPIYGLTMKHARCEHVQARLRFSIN

CYP3A = experiment: Time dependent inhibition of CYP3A in human liver microsomes assessed as enzyme remaining activity using cocktail of probe CYP as substrate at 50 uM; type: ADME; settings: probe cocktail of CYP probe substrates, read-out: Activity; method in brief: as §1
CYP2D6 = CYP2D6 (Homo sapiens, UniProt P10635); experiment: Time dependent inhibition of CYP2D6 in human liver microsomes assessed as enzyme remaining activity using cocktail of probe CYP as substrate at 50 uM; type: ADME; settings: probe cocktail of CYP probe substrates, read-out: Activity; method in brief: as §1
Sequence of CYP2D6 (P10635 whole entry): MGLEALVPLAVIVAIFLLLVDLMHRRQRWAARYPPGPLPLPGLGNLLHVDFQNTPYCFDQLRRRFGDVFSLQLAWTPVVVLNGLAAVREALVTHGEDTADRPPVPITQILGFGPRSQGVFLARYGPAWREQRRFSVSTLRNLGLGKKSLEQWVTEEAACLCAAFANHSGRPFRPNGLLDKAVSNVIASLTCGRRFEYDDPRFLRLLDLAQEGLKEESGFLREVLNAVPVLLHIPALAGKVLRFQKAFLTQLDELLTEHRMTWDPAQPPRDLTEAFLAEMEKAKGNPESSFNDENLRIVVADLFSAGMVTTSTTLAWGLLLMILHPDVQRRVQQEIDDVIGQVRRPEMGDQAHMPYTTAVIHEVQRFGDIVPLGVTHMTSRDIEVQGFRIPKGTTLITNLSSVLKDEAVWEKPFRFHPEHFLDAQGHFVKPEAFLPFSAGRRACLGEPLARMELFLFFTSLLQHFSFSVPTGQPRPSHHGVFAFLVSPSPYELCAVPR

[3] = Metabolic stability in mouse liver microsomes assessed as residual ratio at 0.1 uM for 30 mins; type: ADME, Microsome; settings: read-out: Stabilty
Method in brief: (§2)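 Compound incubated at 0.1 µM for 30 min with human or mouse liver microsomes. Residual ratio of parent determined afterwards.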

[4] = target: T2, Tyrosine-protein kinase Mer (Mus musculus, UniProt Q60805); experiment: Inhibition of Mer in mouse BaF3 cells; type: cell-based
T2 sequence (Q60805 whole entry): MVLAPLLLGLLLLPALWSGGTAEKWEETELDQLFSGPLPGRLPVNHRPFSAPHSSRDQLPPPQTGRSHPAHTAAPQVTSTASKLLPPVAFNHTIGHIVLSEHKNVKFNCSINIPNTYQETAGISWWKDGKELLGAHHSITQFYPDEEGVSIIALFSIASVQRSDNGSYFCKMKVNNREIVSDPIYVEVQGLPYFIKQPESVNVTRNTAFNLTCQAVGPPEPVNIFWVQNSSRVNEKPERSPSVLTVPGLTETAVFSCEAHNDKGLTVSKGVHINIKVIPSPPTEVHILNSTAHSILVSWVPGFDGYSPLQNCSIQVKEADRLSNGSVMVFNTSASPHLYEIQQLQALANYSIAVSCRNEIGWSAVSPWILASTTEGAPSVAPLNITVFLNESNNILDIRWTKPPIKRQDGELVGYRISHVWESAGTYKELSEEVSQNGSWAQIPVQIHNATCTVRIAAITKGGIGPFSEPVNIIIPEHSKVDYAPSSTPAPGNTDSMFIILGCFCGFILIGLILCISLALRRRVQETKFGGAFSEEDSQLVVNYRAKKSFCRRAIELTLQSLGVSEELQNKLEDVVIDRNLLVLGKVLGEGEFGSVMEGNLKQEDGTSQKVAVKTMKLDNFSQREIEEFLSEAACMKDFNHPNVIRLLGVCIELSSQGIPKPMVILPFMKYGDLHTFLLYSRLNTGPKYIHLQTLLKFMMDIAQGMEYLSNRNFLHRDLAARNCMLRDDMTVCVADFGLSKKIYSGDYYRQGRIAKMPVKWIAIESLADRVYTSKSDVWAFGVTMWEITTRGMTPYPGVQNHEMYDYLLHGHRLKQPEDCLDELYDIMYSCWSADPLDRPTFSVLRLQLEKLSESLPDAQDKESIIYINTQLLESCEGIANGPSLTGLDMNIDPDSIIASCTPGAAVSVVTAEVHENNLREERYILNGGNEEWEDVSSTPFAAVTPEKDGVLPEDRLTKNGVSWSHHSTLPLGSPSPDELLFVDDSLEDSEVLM

[5] = Tmax in CAnN.Cg-Foxnlnu/CrlCrlj mouse plasma at 100 mg/kg, po single dose measured up to 24 hrs by liquid chromatography tandem mass spectrometry; type: ADME, organism-based
[6] = AUC (0 to 24 hrs) in CAnN.Cg-Foxnlnu/CrlCrlj mouse plasma at 100 mg/kg, po single dose measured up to 24 hrs by liquid chromatography tandem mass spectrometry; type: ADME, organism-based; set-up: route oral, dose 100 mg/kg, time <=24
CYP2C9 = CYP2C9 (Homo sapiens, UniProt P11712); experiment: Time dependent inhibition of CYP2C9 in human liver microsomes assessed as enzyme remaining activity using cocktail of probe CYP as substrate at 50 uM; type: ADME; settings: probe cocktail of CYP probe substrates, read-out: Activity; method in brief: as §1
Sequence of CYP2C9 (P11712 whole entry): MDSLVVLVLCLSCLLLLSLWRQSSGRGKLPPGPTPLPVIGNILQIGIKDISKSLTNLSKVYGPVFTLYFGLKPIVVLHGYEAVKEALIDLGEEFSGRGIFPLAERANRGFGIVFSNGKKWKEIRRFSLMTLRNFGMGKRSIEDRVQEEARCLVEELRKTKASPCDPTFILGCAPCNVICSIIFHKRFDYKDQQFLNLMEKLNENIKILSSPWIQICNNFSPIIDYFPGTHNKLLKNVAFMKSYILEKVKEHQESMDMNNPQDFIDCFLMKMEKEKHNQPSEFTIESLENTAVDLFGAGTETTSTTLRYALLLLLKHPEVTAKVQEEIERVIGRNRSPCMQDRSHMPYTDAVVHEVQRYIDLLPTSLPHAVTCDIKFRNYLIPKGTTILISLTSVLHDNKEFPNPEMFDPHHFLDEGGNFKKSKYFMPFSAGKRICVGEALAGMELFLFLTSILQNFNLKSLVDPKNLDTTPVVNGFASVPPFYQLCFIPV

[7] = Tmax in CAnN.Cg-Foxnlnu/CrlCrlj mouse plasma at 50 mg/kg, po single dose measured up to 24 hrs by liquid chromatography tandem mass spectrometry; type: ADME, organism-based
[8] = AUC (0 to 24 hrs) in CAnN.Cg-Foxnlnu/CrlCrlj mouse plasma at 25 mg/kg, po single dose measured up to 24 hrs by liquid chromatography tandem mass spectrometry; type: ADME, organism-based; set-up: route oral, dose 25 mg/kg, time <=24
[9] = AUC (0 to 24 hrs) in CAnN.Cg-Foxnlnu/CrlCrlj mouse plasma at 50 mg/kg, po single dose measured up to 24 hrs by liquid chromatography tandem mass spectrometry; type: ADME, organism-based; set-up: route oral, dose 50 mg/kg, time <=24
[10] = Metabolic stability in human liver microsomes assessed as residual ratio at 0.1 uM for 30 mins; type: ADME, Microsome; settings: read-out: Stabilty; method in brief: as §2
Homo sapiens = species: Homo sapiens; experiment: Ratio of IC50 for Mer (unknown origin) to IC50 for Axl (unknown origin)

Compound `Cc1ccc(-n2c(=O)c(C(=O)Nc3ccc(Oc4ncnc5c4CCN(CC4CCN(C)CC4)C5)c(F)c3)cn(C3CCCC3)c2=O)nc1` has a Cmax [1] of 2340 ng/mL, a Papp [2] of 0.91 ×10⁻⁶ cm/s and an activity at 50 µM (CYP2C19) of 89%. For the same compound, the activity at 50 µM (CYP1A2) was 82%, the activity at 50 µM (CYP3A) was 51% and the activity at 50 µM (CYP2D6) was 83%. The remaining at 0.5 h, 0.1 µM [3] was 66.3%, the IC50 [4] was 180 nM and the Tmax [5] was 1 h. For the same compound, the AUC(0-t) [6] was 110000 ng·h/mL, the activity at 50 µM (CYP2C9) was 87% and the Tmax [7] was 1 h. It also gave an AUC(0-t) [8] of 22900 ng·h/mL, an AUC(0-t) [9] of 56700 ng·h/mL and a remaining at 0.5 h, 0.1 µM [10] of 99%. For the same compound, the Ratio IC50 (Homo sapiens) was 37.
